Experimental data published in ChEMBL document CHEMBL5058577, “EUbOPEN Chemogenomics Library 2 (Multiplex)” (2022).

System: HEK-293T
Assay: Multiplex assay against HEK293T
Assay type: toxicity, cell-based
Details: human
Procedure, shortened: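 Compound was added to live cells that had been stained at seeding with Hoechst33342, BioTracker Green Microtubule Cytoskeleton Dye, MitoTracker Red and Annexin V Alexa Fluor 680, and imaging followed on a CQ1 microscope at 37°C and 5% CO2. CellPathfinder machine-learning gating divided cells into Hoechst high-intensity objects or normal cells, normal cells into healthy, pyknosed or fragmented nuclei, and pyknosed cells into mitotic or apoptotic. Tubulin, mitochondrial-mass and membrane-permeability phenotypes are per cents of healthy-nucleus cells.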

[1] = 12 h, 1 µM, compound concentration 1 uM, replicate 1
[2] = 12 h, 1 µM, compound concentration 1 uM, replicate 2
[3] = 12 h, 10 µM, compound concentration 10 uM, replicate 1
[4] = 12 h, 10 µM, compound concentration 10 uM, replicate 2
[5] = 24 h, 1 µM, compound concentration 1 uM, replicate 1
[6] = 24 h, 1 µM, compound concentration 1 uM, replicate 2
[7] = 24 h, 10 µM, compound concentration 10 uM, replicate 1
[8] = 24 h, 10 µM, compound concentration 10 uM, replicate 2
[9] = 48 h, 1 µM, compound concentration 1 uM, replicate 1
[10] = 48 h, 1 µM, compound concentration 1 uM, replicate 2
[11] = 48 h, 10 µM, compound concentration 10 uM, replicate 1
[12] = 48 h, 10 µM, compound concentration 10 uM, replicate 2

SMILES: Cc1nc2ccc(Oc3ccc(F)cc3)cc2c(=O)n1C[C@H]1CCCN(C(C)C)C1.Cl
- Population Apoptotic (%) [1]: 40%
- Population Fragmented Nuclei (%) [1]: 7%
- Population Healthy Nuclei (%) [1]: 80%
- Population Hoechst High Intensity Objects (%) [1]: 6%
- Population Membrane Permeable-Phenotype (%) [1]: 0%
- Population Mitochondria Different-Phenotype (%) [1]: 50%
- Population Mitotic Cells (%) [1]: 60%
- Population Normal (%) [1]: 93%
- Population Pyknosed Nuclei (%) [1]: 11%
- Population Tubulin-Different-Phenotype (%) [1]: 42%
- Total Cell Count [1]: 381
- Population Apoptotic (%) [2]: 61%
- Population Fragmented Nuclei (%) [2]: 5%
- Population Healthy Nuclei (%) [2]: 70%
- Population Hoechst High Intensity Objects (%) [2]: 27%
- Population Mitochondria Different-Phenotype (%) [2]: 69%
- Population Mitotic Cells (%) [2]: 38%
- Population Normal (%) [2]: 72%
- Population Pyknosed Nuclei (%) [2]: 24%
- Population Tubulin-Different-Phenotype (%) [2]: 34%
- Total Cell Count [2]: 204
- Population Apoptotic (%) [3]: 54%
- Population Fragmented Nuclei (%) [3]: 7%
- Population Healthy Nuclei (%) [3]: 78%
- Population Hoechst High Intensity Objects (%) [3]: 17%
- Population Membrane Permeable-Phenotype (%) [3]: 0%
- Population Mitochondria Different-Phenotype (%) [3]: 81%
- Population Mitotic Cells (%) [3]: 45%
- Population Normal (%) [3]: 82%
- Population Pyknosed Nuclei (%) [3]: 13%
- Population Tubulin-Different-Phenotype (%) [3]: 76%
- Total Cell Count [3]: 405
- Population Apoptotic (%) [4]: 61%
- Population Fragmented Nuclei (%) [4]: 8%
- Population Healthy Nuclei (%) [4]: 74%
- Population Hoechst High Intensity Objects (%) [4]: 20%
- Population Mitochondria Different-Phenotype (%) [4]: 94%
- Population Mitotic Cells (%) [4]: 38%
- Population Normal (%) [4]: 79%
- Population Pyknosed Nuclei (%) [4]: 17%
- Population Tubulin-Different-Phenotype (%) [4]: 73%
- Total Cell Count [4]: 310
- Population Apoptotic (%) [5]: 31%
- Population Fragmented Nuclei (%) [5]: 11%
- Population Healthy Nuclei (%) [5]: 80%
- Population Hoechst High Intensity Objects (%) [5]: 4%
- Population Membrane Permeable-Phenotype (%) [5]: 0%
- Population Mitochondria Different-Phenotype (%) [5]: 36%
- Population Mitotic Cells (%) [5]: 68%
- Population Normal (%) [5]: 95%
- Population Pyknosed Nuclei (%) [5]: 8%
- Population Tubulin-Different-Phenotype (%) [5]: 27%
- Total Cell Count [5]: 553
- Population Apoptotic (%) [6]: 37%
- Population Healthy Nuclei (%) [6]: 72%
- Population Hoechst High Intensity Objects (%) [6]: 22%
- Population Mitochondria Different-Phenotype (%) [6]: 52%
- Population Mitotic Cells (%) [6]: 62%
- Population Normal (%) [6]: 77%
- Population Pyknosed Nuclei (%) [6]: 16%
- Population Tubulin-Different-Phenotype (%) [6]: 20%
- Total Cell Count [6]: 281
- Population Apoptotic (%) [7]: 49%
- Population Fragmented Nuclei (%) [7]: 10%
- Population Healthy Nuclei (%) [7]: 73%
- Population Hoechst High Intensity Objects (%) [7]: 12%
- Population Membrane Permeable-Phenotype (%) [7]: 3%
- Population Mitochondria Different-Phenotype (%) [7]: 67%
- Population Mitotic Cells (%) [7]: 50%
- Population Normal (%) [7]: 87%
- Population Pyknosed Nuclei (%) [7]: 15%
- Population Tubulin-Different-Phenotype (%) [7]: 70%
- Total Cell Count [7]: 525
- Population Apoptotic (%) [8]: 68%
- Population Fragmented Nuclei (%) [8]: 11%
- Population Healthy Nuclei (%) [8]: 75%
- Population Hoechst High Intensity Objects (%) [8]: 23%
- Population Membrane Permeable-Phenotype (%) [8]: 0%
- Population Mitochondria Different-Phenotype (%) [8]: 88%
- Population Mitotic Cells (%) [8]: 31%
- Population Normal (%) [8]: 76%
- Population Pyknosed Nuclei (%) [8]: 12%
- Population Tubulin-Different-Phenotype (%) [8]: 68%
- Total Cell Count [8]: 334
- Population Apoptotic (%) [9]: 27%
- Population Fragmented Nuclei (%) [9]: 19%
- Population Healthy Nuclei (%) [9]: 75%
- Population Hoechst High Intensity Objects (%) [9]: 1%
- Population Membrane Permeable-Phenotype (%) [9]: 1%
- Population Mitochondria Different-Phenotype (%) [9]: 22%
- Population Mitotic Cells (%) [9]: 72%
- Population Normal (%) [9]: 98%
- Population Pyknosed Nuclei (%) [9]: 5%
- Population Tubulin-Different-Phenotype (%) [9]: 14%
- Total Cell Count [9]: 901
- Population Apoptotic (%) [10]: 60%
- Population Fragmented Nuclei (%) [10]: 13%
- Population Healthy Nuclei (%) [10]: 80%
- Population Hoechst High Intensity Objects (%) [10]: 7%
- Population Membrane Permeable-Phenotype (%) [10]: 0%
- Population Mitochondria Different-Phenotype (%) [10]: 36%
- Population Mitotic Cells (%) [10]: 39%
- Population Normal (%) [10]: 92%
- Population Pyknosed Nuclei (%) [10]: 6%
- Total Cell Count [10]: 380
- Population Apoptotic (%) [11]: 47%
- Population Fragmented Nuclei (%) [11]: 15%
- Population Healthy Nuclei (%) [11]: 74%
- Population Hoechst High Intensity Objects (%) [11]: 11%
- Population Membrane Permeable-Phenotype (%) [11]: 2%
- Population Mitochondria Different-Phenotype (%) [11]: 60%
- Population Mitotic Cells (%) [11]: 52%
- Population Normal (%) [11]: 88%
- Population Pyknosed Nuclei (%) [11]: 9%
- Population Tubulin-Different-Phenotype (%) [11]: 62%
- Total Cell Count [11]: 754
- Population Apoptotic (%) [12]: 67%
- Population Fragmented Nuclei (%) [12]: 17%
- Population Healthy Nuclei (%) [12]: 72%
- Population Hoechst High Intensity Objects (%) [12]: 22%
- Population Membrane Permeable-Phenotype (%) [12]: 0%
- Population Mitochondria Different-Phenotype (%) [12]: 69%
- Population Mitotic Cells (%) [12]: 32%
- Population Normal (%) [12]: 78%
- Population Tubulin-Different-Phenotype (%) [12]: 58%
- Total Cell Count [12]: 459
